Measurements published in ChEMBL document CHEMBL4406821, “Novel dual inhibitors targeting CDK4 and VEGFR2 synergistically suppressed cancer progression and angiogenesis” (Eur J Med Chem, 2019).
Activity calls are given as the source filed them. The rule behind the calls is not given here.

Key:
[1] = target: Serine/threonine-protein kinase STK11 (Homo sapiens) (UniProt Q15831); assay: Inhibition of recombinant human full length LKB1 at 1 uM using LSNLYHQGKFLQTFCGSPLYRRR as substrate incubated for 40 mins in presence of [gamma-33P]-ATP by scintillation counting method relative to control
[2] = target: T1, Vascular endothelial growth factor receptor 2 (Homo sapiens, UniProt P35968); assay: Inhibition of recombinant human VEGFR2 (790 to end residues) using myelin ba as substrate incubated for 40 mins by [gamma-33P]-ATP based radiometric assay
T1 sequence (P35968 whole entry): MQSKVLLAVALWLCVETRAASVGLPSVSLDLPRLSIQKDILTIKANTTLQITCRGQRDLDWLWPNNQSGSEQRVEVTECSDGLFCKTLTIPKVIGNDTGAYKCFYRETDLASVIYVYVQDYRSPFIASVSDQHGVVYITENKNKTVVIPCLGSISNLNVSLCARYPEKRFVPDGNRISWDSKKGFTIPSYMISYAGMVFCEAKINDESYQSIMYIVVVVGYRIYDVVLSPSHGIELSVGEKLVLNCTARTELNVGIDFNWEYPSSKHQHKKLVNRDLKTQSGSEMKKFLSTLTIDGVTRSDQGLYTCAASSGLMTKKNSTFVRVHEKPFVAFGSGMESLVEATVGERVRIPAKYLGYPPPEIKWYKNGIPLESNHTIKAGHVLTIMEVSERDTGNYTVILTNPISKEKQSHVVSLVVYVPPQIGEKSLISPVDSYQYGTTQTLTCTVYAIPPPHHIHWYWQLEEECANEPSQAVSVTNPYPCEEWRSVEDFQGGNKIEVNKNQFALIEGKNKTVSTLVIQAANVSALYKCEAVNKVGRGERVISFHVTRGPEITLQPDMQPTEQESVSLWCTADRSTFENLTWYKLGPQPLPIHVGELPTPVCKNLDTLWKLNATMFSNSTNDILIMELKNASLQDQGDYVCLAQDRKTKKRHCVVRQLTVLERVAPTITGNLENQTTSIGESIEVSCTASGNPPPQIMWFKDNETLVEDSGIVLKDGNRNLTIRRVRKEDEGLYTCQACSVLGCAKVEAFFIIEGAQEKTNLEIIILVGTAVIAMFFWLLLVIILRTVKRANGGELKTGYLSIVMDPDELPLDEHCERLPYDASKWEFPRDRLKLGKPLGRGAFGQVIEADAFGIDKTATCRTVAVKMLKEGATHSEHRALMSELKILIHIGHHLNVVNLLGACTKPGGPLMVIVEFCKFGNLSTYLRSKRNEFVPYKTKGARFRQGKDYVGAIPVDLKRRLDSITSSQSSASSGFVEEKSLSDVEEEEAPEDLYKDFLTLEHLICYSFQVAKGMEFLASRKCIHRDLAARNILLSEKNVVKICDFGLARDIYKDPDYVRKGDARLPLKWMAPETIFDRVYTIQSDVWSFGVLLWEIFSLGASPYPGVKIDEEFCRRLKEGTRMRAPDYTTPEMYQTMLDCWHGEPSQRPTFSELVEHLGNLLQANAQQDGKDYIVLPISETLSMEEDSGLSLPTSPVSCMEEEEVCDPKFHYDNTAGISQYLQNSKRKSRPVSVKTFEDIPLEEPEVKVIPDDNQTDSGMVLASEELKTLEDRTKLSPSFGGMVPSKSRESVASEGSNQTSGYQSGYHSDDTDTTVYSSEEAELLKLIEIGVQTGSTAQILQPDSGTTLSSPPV

[3] = target: Cytoplasmic tyrosine-protein kinase BMX (Homo sapiens) (UniProt P51813); assay: Inhibition of recombinant full length human BMX at 1 uM using poly(Glu, Tyr) 4:1 as substrate incubated for 40 mins in presence of [gamma-33P]-ATP by scintillation counting method relative to control
Sequence of Cytoplasmic tyrosine-protein kinase BMX (Homo sapiens) (P51813 whole entry): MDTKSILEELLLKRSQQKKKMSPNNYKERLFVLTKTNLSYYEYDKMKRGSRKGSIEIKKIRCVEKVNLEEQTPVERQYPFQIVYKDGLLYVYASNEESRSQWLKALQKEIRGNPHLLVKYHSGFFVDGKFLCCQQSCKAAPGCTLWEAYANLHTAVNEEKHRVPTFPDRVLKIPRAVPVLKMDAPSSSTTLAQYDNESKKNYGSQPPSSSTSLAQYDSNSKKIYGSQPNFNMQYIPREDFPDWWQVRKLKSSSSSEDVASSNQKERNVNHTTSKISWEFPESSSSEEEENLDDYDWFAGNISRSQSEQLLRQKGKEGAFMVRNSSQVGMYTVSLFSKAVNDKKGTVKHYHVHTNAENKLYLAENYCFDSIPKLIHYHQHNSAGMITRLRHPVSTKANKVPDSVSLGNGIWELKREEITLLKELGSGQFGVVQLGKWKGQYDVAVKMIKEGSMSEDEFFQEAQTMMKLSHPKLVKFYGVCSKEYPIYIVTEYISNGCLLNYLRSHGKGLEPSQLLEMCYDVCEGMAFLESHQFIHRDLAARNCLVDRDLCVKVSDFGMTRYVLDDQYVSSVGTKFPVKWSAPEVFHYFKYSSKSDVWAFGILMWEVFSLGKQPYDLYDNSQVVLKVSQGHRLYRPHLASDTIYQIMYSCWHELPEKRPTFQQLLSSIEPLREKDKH
Outline: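 Kinase panel profiling at 1 μM performed by Eurofins KinaseProfiler; percent inhibition reported as mean of two independent experiments.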

[4] = test system: MDA-MB-231; assay: Induction of cell cycle arrest in human MDA-MB-231 cells assessed as accumulation in G2/M phase at 20 to 40 nM incubated for 36 hrs by propidium iodide staining based flow cytometry; assay type: functional
Outline: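 Cells were treated with graded concentrations for 36 h, then fixed overnight in 70% ice-cold ethanol at 4°C and resuspended in PBS. Staining used 50 µg/ml PI plus 5 µg/ml RNase at 37°C for 30 min. DNA content was analysed by FACS to give G0/G1, S and G2/M fractions.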

[5] = target: Transient receptor potential cation channel subfamily M member 7 (Homo sapiens) (UniProt Q96QT4); assay: Inhibition of recombinant human CHAK1 (1180 to end residues) at 1 uM using myelin ba as substrate incubated for 40 mins in presence of [gamma-33P]-ATP by scintillation counting method relative to control
Sequence of Transient receptor potential cation channel subfamily M member 7 (Homo sapiens) (Q96QT4 whole entry): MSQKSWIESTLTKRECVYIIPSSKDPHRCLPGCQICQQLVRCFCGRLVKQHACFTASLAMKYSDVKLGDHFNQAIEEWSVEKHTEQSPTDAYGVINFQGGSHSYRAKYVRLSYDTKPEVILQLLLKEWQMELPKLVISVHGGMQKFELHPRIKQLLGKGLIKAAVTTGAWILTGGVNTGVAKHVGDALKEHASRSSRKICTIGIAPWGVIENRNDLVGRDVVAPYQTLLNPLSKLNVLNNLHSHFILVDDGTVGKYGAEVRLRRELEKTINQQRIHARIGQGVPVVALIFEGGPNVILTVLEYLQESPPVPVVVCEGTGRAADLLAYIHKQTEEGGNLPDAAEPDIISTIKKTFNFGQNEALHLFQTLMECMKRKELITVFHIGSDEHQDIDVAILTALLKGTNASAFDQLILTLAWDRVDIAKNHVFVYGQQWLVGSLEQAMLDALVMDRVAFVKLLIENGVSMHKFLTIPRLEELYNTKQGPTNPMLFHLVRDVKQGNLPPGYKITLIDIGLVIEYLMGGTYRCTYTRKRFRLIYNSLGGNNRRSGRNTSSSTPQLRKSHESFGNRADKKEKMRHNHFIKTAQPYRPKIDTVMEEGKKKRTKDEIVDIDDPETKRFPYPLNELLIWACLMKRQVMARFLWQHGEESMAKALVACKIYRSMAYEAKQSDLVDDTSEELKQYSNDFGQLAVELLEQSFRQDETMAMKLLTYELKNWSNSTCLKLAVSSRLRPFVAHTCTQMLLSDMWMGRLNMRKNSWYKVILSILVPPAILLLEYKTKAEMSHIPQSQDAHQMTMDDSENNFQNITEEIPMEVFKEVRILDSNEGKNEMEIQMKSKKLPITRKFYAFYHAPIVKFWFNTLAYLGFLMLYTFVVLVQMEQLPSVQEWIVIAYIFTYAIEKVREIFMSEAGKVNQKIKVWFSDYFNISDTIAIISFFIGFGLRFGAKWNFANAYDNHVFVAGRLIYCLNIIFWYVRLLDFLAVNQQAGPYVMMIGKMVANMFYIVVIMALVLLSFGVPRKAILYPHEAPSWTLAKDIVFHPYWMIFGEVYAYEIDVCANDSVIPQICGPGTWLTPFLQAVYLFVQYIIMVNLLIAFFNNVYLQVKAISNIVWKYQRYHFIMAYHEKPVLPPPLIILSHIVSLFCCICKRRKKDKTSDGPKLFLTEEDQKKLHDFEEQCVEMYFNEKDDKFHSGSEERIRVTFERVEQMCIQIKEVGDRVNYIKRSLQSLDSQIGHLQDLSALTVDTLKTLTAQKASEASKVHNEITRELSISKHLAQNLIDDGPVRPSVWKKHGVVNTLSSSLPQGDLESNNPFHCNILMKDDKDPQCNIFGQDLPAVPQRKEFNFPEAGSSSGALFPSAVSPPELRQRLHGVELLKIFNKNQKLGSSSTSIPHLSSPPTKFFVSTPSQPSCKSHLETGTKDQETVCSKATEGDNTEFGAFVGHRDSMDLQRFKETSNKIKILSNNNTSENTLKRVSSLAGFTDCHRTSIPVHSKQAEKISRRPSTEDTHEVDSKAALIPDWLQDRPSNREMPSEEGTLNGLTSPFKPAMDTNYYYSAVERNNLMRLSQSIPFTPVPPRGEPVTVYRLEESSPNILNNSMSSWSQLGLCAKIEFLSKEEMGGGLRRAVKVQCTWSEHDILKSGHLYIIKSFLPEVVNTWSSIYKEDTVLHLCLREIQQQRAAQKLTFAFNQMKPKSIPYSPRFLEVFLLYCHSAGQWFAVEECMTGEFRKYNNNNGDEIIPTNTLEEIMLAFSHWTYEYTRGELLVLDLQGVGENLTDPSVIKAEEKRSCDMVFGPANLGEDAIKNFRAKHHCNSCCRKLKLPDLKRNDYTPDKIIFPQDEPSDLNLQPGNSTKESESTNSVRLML
Outline: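 Tested at a single 1 uM in an outsourced commercial kinase-profiling panel, read as percent inhibition. Each value is the mean of two independent experiments.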

[6] = target: Serine/threonine-protein kinase PAK 6 (Homo sapiens) (UniProt Q9NQU5); assay: Inhibition of recombinant human PAK6 (382 to end residues) at 1 uM using RRRLSFAEPG as substrate incubated for 40 mins in presence of [gamma-33P]-ATP by scintillation counting method relative to control
[7] = test system: HeLa; assay: Induction of apoptosis in human HeLa cells assessed as decrease in Ki67 expression at 40 to 80 nM incubated for 48 hrs by Western blot analysis; assay type: functional, cell-based
Outline: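 Cells were treated for 48 h, washed three times with PBS, and lysed in RIPA buffer. Immunoblots used anti-Rb, anti-phospho-Rb, anti-Ki67 and anti-Bcl-2 (each 1:1000), with β-actin as loading control.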

[8] = Half life in Sprague-Dawley rat at 10 mg/kg, po by HPLC-MS analysis; assay type: ADME, organism-based; settings: in vivo
Outline: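 Rats fitted with jugular vein catheters for serial blood sampling. Compound dissolved in saline with 5% (v/v) DMSO and given as a single 10 mg/kg dose iv or po after an overnight fast, n = 5 per group. Plasma isolated at once and measured by HPLC with tandem MS detection. Parameters derived by noncompartmental fitting.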

[9] = test system: SiHa; assay: Antiproliferative activity against human SiHa cells assessed as reduction in cell viability at 40 to 80 nM incubated for 48 hrs by EdU staining based laser scanning confocal microscopy; assay type: functional
Outline: (§1)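 Cells, 5×10^4, were seeded in 24-well plates and treated for 48 h. They were then labeled using an EdU Apollo 488 imaging kit with Hoechst 33342 nuclear stain and imaged by laser scanning confocal microscopy. Percent EdU-positive cells = EdU-positive/Hoechst-stained × 100%.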

[10] = test system: MDA-MB-231; assay: Antiproliferative activity against human MDA-MB-231 cells at 20 to 40 nM assessed as reduction in cell viability incubated for 48 hrs by EdU staining based laser scanning confocal microscopy; assay type: functional; outline: as §1
[11] = target: Serine/threonine-protein kinase PAK 4 (Homo sapiens) (UniProt O96013); assay: Inhibition of recombinant human PAK4 (295 to end residues) at 1 uM using myelin basic protein as substrate incubated for 40 mins in presence of [gamma-33P]-ATP by scintillation counting method relative to control
[12] = test system: Fibroblast growth factor receptor 2 (Homo sapiens), P21802 [N549H]; assay: Inhibition of recombinant human FGFR2 N549H mutant (456 to 770 residues) at 1 uM using GGEEEEYFELVKKKK as substrate incubated for 40 mins in presence of [gamma-33P]-ATP by scintillation counting method relative to control
[13] = target: Serine/threonine-protein kinase D1 (Homo sapiens) (UniProt Q15139); assay: Inhibition of recombinant human full length PKCmu at 1 uM using KKLNRTLSVA as substrate incubated for 40 mins in presence of [gamma-33P]-ATP by scintillation counting method relative to control
[14] = target: Protein kinase C theta type (Homo sapiens) (UniProt Q04759); assay: Inhibition of recombinant human full length PKCtheta at 1 uM using histone H1 as substrate incubated for 40 mins in presence of [gamma-33P]-ATP by scintillation counting method relative to control
[15] = target: Tyrosine-protein kinase FRK (Homo sapiens) (UniProt P42685); assay: Inhibition of recombinant human PTK5 (218 to end residues) at 1 uM using GGEEEEYFELVKKKK as substrate incubated for 40 mins in presence of [gamma-33P]-ATP by scintillation counting method relative to control
Sequence of Tyrosine-protein kinase FRK (Homo sapiens) (P42685 whole entry): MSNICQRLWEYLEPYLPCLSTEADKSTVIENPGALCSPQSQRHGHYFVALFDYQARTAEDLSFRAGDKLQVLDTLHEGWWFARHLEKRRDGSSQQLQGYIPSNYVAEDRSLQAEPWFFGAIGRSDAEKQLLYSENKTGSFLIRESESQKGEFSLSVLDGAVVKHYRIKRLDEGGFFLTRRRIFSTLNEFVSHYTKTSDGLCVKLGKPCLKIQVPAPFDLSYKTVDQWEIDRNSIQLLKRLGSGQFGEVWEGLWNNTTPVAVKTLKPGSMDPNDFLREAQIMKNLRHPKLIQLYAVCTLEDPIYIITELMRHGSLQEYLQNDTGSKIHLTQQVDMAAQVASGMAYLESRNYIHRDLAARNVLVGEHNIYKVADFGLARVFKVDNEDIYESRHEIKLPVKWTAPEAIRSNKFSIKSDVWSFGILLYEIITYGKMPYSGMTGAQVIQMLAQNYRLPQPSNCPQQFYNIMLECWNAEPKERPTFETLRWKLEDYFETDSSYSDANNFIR

[16] = target: Serine/threonine-protein kinase 38-like (Homo sapiens) (UniProt Q9Y2H1); assay: Inhibition of recombinant human NDR2 (83 to end residues) at 1 uM using RSRSRSRSRSRSRSR as substrate incubated for 40 mins in presence of [gamma-33P]-ATP by scintillation counting method relative to control
[17] = test system: T47D; assay: Antiproliferative activity against human T47D cells assessed as reduction in cell viability at 20 to 40 nM incubated for 48 hrs by EdU staining based laser scanning confocal microscopy; assay type: functional; outline: as §1
[18] = target: Serine/threonine-protein kinase Nek7 (Homo sapiens) (UniProt Q8TDX7); assay: Inhibition of recombinant human NEK7 (2 to end residues) at 1 uM using FLAKSFGSPNRAYKK as substrate incubated for 40 mins in presence of [gamma-33P]-ATP by scintillation counting method relative to control
Sequence of Serine/threonine-protein kinase Nek7 (Homo sapiens) (Q8TDX7 whole entry, looked up): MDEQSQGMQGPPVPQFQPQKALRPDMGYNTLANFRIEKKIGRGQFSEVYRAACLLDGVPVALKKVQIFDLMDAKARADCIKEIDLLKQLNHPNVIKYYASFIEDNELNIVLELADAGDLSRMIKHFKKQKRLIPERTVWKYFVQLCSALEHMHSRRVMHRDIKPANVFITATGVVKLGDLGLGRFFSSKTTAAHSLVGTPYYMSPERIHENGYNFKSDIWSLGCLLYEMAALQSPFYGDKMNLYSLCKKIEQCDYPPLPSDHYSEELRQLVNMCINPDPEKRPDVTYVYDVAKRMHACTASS

[19] = test system: SiHa; assay: Antiangiogenic activity against human SiHa cells xenografted in NOD/SCID BALB/c mouse assessed as reduction in CD31 expression at 40 mg/kg, po measured after 21 days by hematoxylin and eosin staining based immunohistochemistry; assay type: functional, organism-based
Outline: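 Female NOD/SCID Balb/c mice, 6–8 weeks old, received 2×10^6 SiHa cells subcutaneously in the right flank. Once tumors reached 100 mm³, mice were randomized, 5 per group, and gavaged once daily for 21 days. Formalin-fixed, paraffin-embedded tumor sections were stained with Ki67 or CD31 antibody (1:100, 4 °C overnight), then biotin secondary and ABC-peroxidase/DAB, with hematoxylin counterstain.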

[20] = target: T1, Vascular endothelial growth factor receptor 2; settings: HUVEC, 40 nM

inhibition [20] | Compound | inhibition [1] [%] | IC50 [2] [nM] | inhibition [3] [%] | Activity [4] | inhibition [5] [%] | inhibition [6] [%] | Activity [7] | half-life [8] [min] | inhibition [9] | inhibition [10] | inhibition [11] [%] | inhibition [12] [%] | inhibition [13] [%] | inhibition [14] [%] | inhibition [15] [%] | inhibition [16] [%] | inhibition [17] | inhibition [18] [%] | inhibition [19]
– | Cc1ccc(NC(=O)C2(C(=O)Nc3ccc(Nc4ncc(F)c(-c5cc(F)c6nc(C)n(C(C)C)c6c5)n4)cc3)CC2)cc1 | 12 | 46 | 59 | Active | 0 | 12 | Active | 180 | Active | Active | 50 | 7 | 14 | 40 | 10 | 33 | Active | 3 | –
Active | COc1cc2nccc(Oc3ccc(NC(=O)C4(C(=O)Nc5ccc(F)cc5)CC4)cc3)c2cc1OC [CABOZANTINIB] | – | – | – | – | – | – | – | – | – | – | – | – | – | – | – | – | – | – | Active
